Four compounds from ChEMBL document CHEMBL1123581, “Differential blockade of muscarinic receptor subtypes by polymethylene tetraamines. Novel class of selective antagonists of cardiac M-2 muscarinic receptors” (J Med Chem, 1987) can be followed below.

Experiment [1] has as its target Muscarinic acetylcholine receptor. As to the kind of experiment: Compound was evaluated for blocking activity on Muscarinic acetylcholine receptor in guinea pig atria. The class given is protein assay, Cavia porcellus.
Experiment [2] shares this target. As to the kind of experiment: Compound was evaluated for blocking activity on Muscarinic acetylcholine receptor in rat ileum. It counts as tissue-based. The method, boiled down: (§1)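 Male rat terminal ileum segment (20 mm, ~5 cm from ileocecal junction) or 2-mm longitudinal bladder strip, in Krebs-type solution. After 30 min equilibration, cumulative furtrethonium iodide curves (~3-fold steps) at 30-min intervals; antagonist incubated 30 min. Isometric contraction recorded.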

Experiment [3] in a line: Selectivity ratio of pA2 of guinea pig atria to pA2 of rat bladder. The gist of the method:
(§2)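 Computed as the antilog of the difference between pA2 values for the two tissues (atria/ileum, atria/bladder, ileum/bladder). Each pA2 is a Schild value from muscarinic agonist dose ratios at three antagonist concentrations, each n≥5.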

The nature of experiment [4]: Selectivity ratio of pA2 of guinea pig atria to pA2 of rat ileum. It counts as tissue-based. The gist of the method: as §2
Experiment [5] can be described thus: Selectivity ratio of pA2 of rat ileum to pA2 of rat bladder. The class given is tissue-based. The method, boiled down:
as §2

Experiment [6] addresses Muscarinic acetylcholine receptor. Put plainly: Compound was evaluated for blocking activity on Muscarinic acetylcholine receptor in rat bladder. The method, boiled down: as §1

With `COc1ccccc1CNCCCCCCNCCCCCCCCCCCCNCCCCCCNCc1ccccc1OC.Cl`, the pA2 in experiment [1] is on record as 7.35; in experiment [2], 7.62; in experiment [6] it was 7.13. Moreover, the Ratio in experiment [3] came to 1.66; in experiment [4] it was 0.54; in experiment [5], 3.09.
Consider `COc1ccccc1CNCCCCCCNCCCCCCNCCCCCCNCc1ccccc1OC.Cl.Cl.Cl.Cl`, for which the results for the pA2 in experiment [1], in experiment [2] and in experiment [6] were 6.87, 5.29 and 5.57, respectively. Also, the Ratio in experiment [3] worked out at 20; in experiment [4], 38; in experiment [5] it was 0.52.
On to `COc1ccccc1CNCCCCCCNCCCCCCCCCCNCCCCCCNCc1ccccc1OC.Cl.Cl.Cl.Cl`, for which the results for the pA2 in experiment [1], in experiment [2] and in experiment [6] were 7.71, 5.73 and 5.49, respectively. For the same compound, the Ratio amounted to 166 in experiment [3], 95 in experiment [4] and 1.74 in experiment [5].
In the case of `COc1ccccc1CNCCCCCCNCCCCCCCCCNCCCCCCNCc1ccccc1OC.Cl.Cl.Cl.Cl`, the figures for the pA2 in experiment [1], in experiment [2] and in experiment [6] were 7.96, 5.81 and 6.08, respectively.

As usually defined, the pA2 is the negative logarithm of the molar antagonist concentration that doubles the agonist concentration needed for the same response. Lower therefore signals a weaker antagonist.
